Measured values as given in ChEMBL document CHEMBL1148351, “Probing the pharmacophore for allosteric ligands of muscarinic M2 receptors: SAR and QSAR studies in a series of bisquaternary salts of caracurine V and related ring systems” (J Med Chem, 2004).
Calls of active or inactive are those of the source. No cut-off for these calls is given here.

Assays:
[1] = target: T1, Muscarinic acetylcholine receptor M2 (Sus scrofa) (UniProt P06199); assay: Concentration for half maximal inhibition of [3H]NMS dissociation from muscarinic acetylcholine receptor M2 in porcine heart ventricles
T1 sequence (whole entry): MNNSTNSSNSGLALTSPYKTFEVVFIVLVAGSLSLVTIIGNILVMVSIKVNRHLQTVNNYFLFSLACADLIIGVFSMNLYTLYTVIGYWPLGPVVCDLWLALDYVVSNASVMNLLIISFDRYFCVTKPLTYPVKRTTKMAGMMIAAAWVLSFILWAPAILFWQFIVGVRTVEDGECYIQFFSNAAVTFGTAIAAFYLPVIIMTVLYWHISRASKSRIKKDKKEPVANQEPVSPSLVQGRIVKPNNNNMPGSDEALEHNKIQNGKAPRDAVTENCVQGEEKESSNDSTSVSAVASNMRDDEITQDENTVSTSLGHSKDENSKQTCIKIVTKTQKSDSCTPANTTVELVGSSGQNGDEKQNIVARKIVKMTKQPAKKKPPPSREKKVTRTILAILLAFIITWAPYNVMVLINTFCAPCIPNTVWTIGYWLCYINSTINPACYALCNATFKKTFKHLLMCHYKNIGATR
Summary of the method: (§1)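 Porcine cardiac homogenates, 0.2 nM [3H]NMS in 4 mM Na2HPO4/1 mM KH2PO4 pH 7.4, 23 °C; preincubated 30 min, then dissociation started with 1 μM atropine with or without modulator. Specific binding sampled over 120 min (complete) or at t=0 and 10 min (two-point). Apparent k-1 expressed as % control; four-parameter logistic fit gives EC0.5,diss. Two to four experiments; nonspecific defined by 10^-6 M atropine; filtration, scintillation counting.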

[2] = target: T1, Muscarinic acetylcholine receptor M2 (Sus scrofa); assay: Equilibrium binding to muscarinic acetylcholine receptor M2 using [3H]NMS in porcine heart ventricles
[3] = target: T1, Muscarinic acetylcholine receptor M2 (Sus scrofa); assay: Effective concentration for half maximal inhibition of [3H]NMS dissociation from Muscarinic acetylcholine receptor M2 in porcine heart ventricles; Non-active; summary of the method: as §1

| pEC0.5 [1] | [3H]NMS equilibrium binding (%) [2] [%] | pEC0.5 [3] | Structure (SMILES) |
| --- | --- | --- | --- |
| 5.82 | 89 |  | C1=C2C[N@+]3(Cc4ccc5ccccc5c4)CCC45c6ccccc6N6C7OCC=C8C[N@+]9(Cc%10ccc%11ccccc%11c%10)CCC%10%11c%12ccccc%12N(C(OC1)C(C2CC43)C65)C%10C7C8CC%119 (stereo partly drawn) |
| 5.49 | 6.1 |  | O=C(C[N+]12CC[C@@]34c5ccccc5N5[C@@H]6OCC=C7C[N+]8(CC(=O)c9ccccc9)CC[C@]9%10c%11ccccc%11N([C@@H]%11OCC=C(C1)[C@H](C[C@@H]32)[C@@H]%11[C@H]54)[C@H]9[C@H]6[C@H]7C[C@@H]%108)c1ccccc1 (stereo partly drawn) |
| 6.47 | 99.8 |  | O=[N+]([O-])c1ccc(C[N+]23CC[C@@]45c6ccccc6N6[C@@H]7OCC=C8C[N+]9(Cc%10ccc([N+](=O)[O-])cc%10)CC[C@]%10%11c%12ccccc%12N([C@@H]%12OCC=C(C2)[C@H](C[C@@H]43)C%12[C@H]65)[C@H]%10[C@H]7[C@H]8C[C@@H]%119)cc1 (stereo partly drawn) |
| 7.14 | 100 |  | C/C=C/C[N@+]12CCC34c5ccccc5N5C6OCC=C7C[N@+]8(C/C=C/C)CCC9%10c%11ccccc%11N(C%11OCC=C(C1)C(CC32)C%11C54)C9C6C7CC%108 (stereo partly drawn) |
| 7.36 | 103 |  | CC#CC[N@+]12CCC34c5ccccc5N5C6OCC=C7C[N@+]8(CC#CC)CCC9%10c%11ccccc%11N(C%11OCC=C(C1)C(CC32)C%11C54)C9C6C7CC%108 (stereo partly drawn) |
| 7.7 | 109 |  | C1=CC([N@+]23CCC45c6ccccc6N6C7OCC=C8C[N@+]9(C%10C=CCCC%10)CCC%10%11c%12ccccc%12N(C%12OCC=C(C2)C(CC43)C%12C65)C%10C7C8CC%119)CCC1 (stereo partly drawn) |
| 7.86 | 110 |  | C1=C2C[N@+]3(CC4CC4)CCC45c6ccccc6N6C7OCC=C8C[N@+]9(CC%10CC%10)CCC%10%11c%12ccccc%12N(C(OC1)C(C2CC43)C65)C%10C7C8CC%119 (stereo partly drawn) |
|  |  | inactive | [O-][N+]12CC[C@@]34c5ccccc5N5[C@@H]6OCC=C7C[N+]8([O-])CC[C@]9%10c%11ccccc%11N([C@@H]%11OCC=C(C1)[C@H](C[C@@H]32)C%11[C@H]54)[C@H]9[C@H]6[C@H]7C[C@@H]%108 (stereo partly drawn) |
| 7.19 | 110 |  | C1=C2C[N+]3(CC4CO4)CC[C@@]45c6ccccc6N6[C@@H]7OCC=C8C[N+]9(CC%10CO%10)CC[C@]%10%11c%12ccccc%12N([C@H](OC1)[C@H](C2C[C@@H]43)[C@H]65)[C@H]%10[C@H]7[C@H]8C[C@@H]%119 (stereo partly drawn) |
| 7.74 | 81.4 |  | C=CC[N+]12CC[C@@]34c5ccccc5N5[C@@H]6OCC=C7CN8CC[C@]9%10c%11ccccc%11N([C@@H]%11OCC=C(C1)[C@H](C[C@@H]32)[C@@H]%11[C@H]54)[C@H]9[C@H]6[C@H]7C[C@H]8%10 (stereo partly drawn) |
| 5.95 | 70.4 |  | COc1ccc(C[N+]23CC[C@@]45c6ccccc6N6[C@@H]7OCC=C8C[N+]9(Cc%10ccc(OC)cc%10)CC[C@]%10%11c%12ccccc%12N([C@@H]%12OCC=C(C2)[C@H](C[C@@H]43)[C@@H]%12[C@H]65)[C@H]%10[C@H]7[C@H]8C[C@@H]%119)cc1 (stereo partly drawn) |
| 6.69 | 85.3 |  | N#CC[N+]12CC[C@@]34c5ccccc5N5[C@@H]6OCC=C7C[N+]8(CC#N)CC[C@]9%10c%11ccccc%11N([C@@H]%11OCC=C(C1)[C@H](C[C@@H]32)C%11[C@H]54)[C@H]9[C@H]6[C@H]7C[C@@H]%108 (stereo partly drawn) |
| 7.27 | 111 |  | Fc1c(F)c(F)c(C[N@+]23CCC45c6ccccc6N6C7OCC=C8C[N@+]9(Cc%10c(F)c(F)c(F)c(F)c%10F)CCC%10%11c%12ccccc%12N(C%12OCC=C(C2)C(CC43)C%12C65)C%10C7C8CC%119)c(F)c1F (stereo partly drawn) |
| 5.76 | 87 |  | FC(F)(F)c1ccc(C[N+]23CC[C@@]45c6ccccc6N6[C@@H]7OCC=C8C[N+]9(Cc%10ccc(C(F)(F)F)cc%10)CC[C@]%10%11c%12ccccc%12N([C@@H]%12OCC=C(C2)[C@H](C[C@@H]43)[C@@H]%12[C@H]65)[C@H]%10[C@H]7[C@H]8C[C@@H]%119)cc1 (stereo partly drawn) |
| 6.47 | 100 |  | COc1ccc(C[N+]23CC[C@@]45c6ccccc6N6[C@@H]7OCC=C8C[N+]9(Cc%10ccc(OC)c(OC)c%10)CC[C@]%10%11c%12ccccc%12N([C@@H]%12OCC=C(C2)[C@H](C[C@@H]43)C%12[C@H]65)[C@H]%10[C@H]7[C@H]8C[C@@H]%119)cc1OC (stereo partly drawn) |
| 6.65 | 87.8 |  | NC(=O)C[N+]12CC[C@@]34c5ccccc5N5[C@@H]6OCC=C7C[N+]8(CC(N)=O)CC[C@]9%10c%11ccccc%11N([C@@H]%11OCC=C(C1)[C@H](C[C@@H]32)[C@@H]%11[C@H]54)[C@H]9[C@H]6[C@H]7C[C@@H]%108 (stereo partly drawn) |

Further lines, the compound ahead of its results:

| Structure (SMILES) | pEC0.5 [1] | [3H]NMS equilibrium binding (%) [2] [%] | pEC0.5 [3] |
| --- | --- | --- | --- |
| C=CC[N+]12CC[C@]34c5cc(OC)c(OC)cc5N5C3[C@@H]3[C@@H](OCC=C(C1)[C@@H]3C[C@@H]42)N1c2cc(OC)c(OC)cc2[C@@]23CC[N+]4(CC=C)CC6=CCO[C@@H]5[C@@H](C12)[C@H]6C[C@@H]34 (stereo partly drawn) | 6.69 |  |  |
| OC/C=C1\C[N+]2(C3C=CCCC3)CCC34c5ccccc5N5/C=C6/C7CC8C9(CC[N+]8(C8C=CCCC8)C/C7=C/CO)c7ccccc7N(/C=C(/C1CC32)C54)C69 (stereo not drawn) | 8.07 | 118 |  |
| C=CC[N+]12CC[C@@]34c5ccccc5N5/C=C6\C7N(c8ccccc8[C@@]78CC[N+]7(CC=C)C/C(=C/CO)[C@@H]6C[C@@H]87)[C@@H]6OCC=C(C1)[C@H](C[C@@H]32)C6C54 (stereo partly drawn) | 8.57 | 119 |  |
| O=C1c2ccccc2C(=O)N1CCC[N@+]12CCC34c5ccccc5N5C6OCC=C7C[N@+]8(CCCN9C(=O)c%10ccccc%10C9=O)CCC9%10c%11ccccc%11N(C%11OCC=C(C1)C(CC32)C%11C54)C9C6C7CC%108 (stereo partly drawn) | 6.43 | 88.4 |  |
| C[N+]12CC[C@@]34c5ccccc5N5[C@@H]6OCC=C7C[N+]8(C)CC[C@]9%10c%11ccccc%11N([C@@H]%11OCC=C(C1)[C@H](C[C@@H]32)[C@@H]%11[C@H]54)[C@H]9[C@H]6[C@H]7C[C@@H]%108 (stereo partly drawn) | 8.09 | 115 |  |
| C[N+]12CC[C@@]34c5ccccc5N5[C@@H]6OCC[C@@H]7C[N+]8(C)CC[C@]9%10c%11ccccc%11N([C@@H]%11OCC[C@H](C1)[C@H](C[C@@H]32)C%11[C@H]54)[C@H]9[C@H]6[C@H]7C[C@@H]%108 (stereo partly drawn) | 8.44 | 104 |  |
| C=CC[N@@+]12CC[C@@]34c5ccccc5N5/C=C6/[C@H]7C[C@H]8[C@@]9(CC[N@@+]8(CC=C)C/C7=C/CO)c7ccccc7N(/C=C(/[C@@H](C[C@@H]31)/C(=C\CO)C2)[C@H]54)[C@@H]69 | 8.65 | 116 |  |
| C=CC[N+]12CC[C@@]34c5ccccc5N5[C@@H]6OCC=C7C[N+]8(CC=C)CC[C@]9%10c%11ccccc%11N([C@@H]%11OCC=C(C1)[C@H](C[C@@H]32)[C@@H]%11[C@H]54)[C@H]9[C@H]6[C@H]7C[C@@H]%108 (stereo partly drawn) | 7.95 | 109 |  |
| C#CC[N@+]12CCC34c5ccccc5N5C6OCC=C7C[N@+]8(CC#C)CCC9%10c%11ccccc%11N(C%11OCC=C(C1)C(CC32)C%11C54)C9C6C7CC%108 (stereo partly drawn) | 8.36 | 105 |  |
| C1=C2CN3CC[C@]45c6ccccc6N6[C@@H]7OCC=C8CN9CC[C@]%10%11c%12ccccc%12N([C@H](OC1)[C@@H]([C@H]64)[C@H]2C[C@H]35)[C@H]%10[C@H]7[C@H]8C[C@H]9%11 | 6.36 | 95.8 |  |
| C[N+]12CCC34c5ccccc5N5/C=C6/C7CC8C9(CC[N+]8(C)C/C7=C/CO)c7ccccc7N(/C=C(/C(CC31)/C(=C/CO)C2)C54)C69 (stereo not drawn) | 7.87 | 119 |  |
| C[N@@+]12CC[C@@]34c5ccccc5N5/C=C6/[C@H]7C[C@H]8[C@@]9(CC[N@@+]8(C)C/C7=C/CO)c7ccccc7N(/C=C(/[C@@H](C[C@@H]31)/C(=C\CO)C2)[C@H]54)[C@@H]69 | 7.02 | 104 |  |
| C1=C2C[N@+]3(Cc4ccccc4)CCC45c6ccccc6N6C7OCC=C8C[N@+]9(Cc%10ccccc%10)CCC%10%11c%12ccccc%12N(C(OC1)C(C2CC43)C65)C%10C7C8CC%119 (stereo partly drawn) | 7.12 | 86.4 |  |
| Brc1ccc(C[N+]23CC[C@@]45c6ccccc6N6[C@@H]7OCC=C8C[N+]9(Cc%10ccc(Br)cc%10)CC[C@]%10%11c%12ccccc%12N([C@@H]%12OCC=C(C2)[C@H](C[C@@H]43)[C@@H]%12[C@H]65)[C@H]%10[C@H]7[C@H]8C[C@@H]%119)cc1 (stereo partly drawn) | 6.29 | 113 |  |
